Measured values from ChEMBL document CHEMBL3992510, “Urea Derivatives of 2-Aryl-benzothiazol-5-amines: A New Class of Potential Drugs for Human African Trypanosomiasis” (J Med Chem, 2017).

Columns and labels:
[1] = test system: Trypanosoma brucei brucei; assay: Antitrypanosomal activity against Trypanosoma brucei brucei BF427 assessed as growth inhibition measured after 48 hrs by Alamar blue assay; format: functional; settings: BF427, 48 h
Summary of the method: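 Bloodstream-form parasites in HMI-9 medium are exposed to serial compound dilutions in triplicate. Viability is read with Alamar Blue at 48 h. EC50 and EC90 come from nonlinear regression. Pentamidine isethionate is the control.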

[2] = Selectivity index, ratio of EC50 for human HepG2 cells to EC50 for Trypanosoma brucei brucei BF427; format: toxicity; settings: read-out: Ratio EC50
[3] = Cytotoxicity against human CRL8155 cells assessed as growth inhibition after 48 hrs by Alamar blue assay; format: cell-based; settings: for EC50: Homo sapiens, CRL8155, 48 h; for EC90: human, crl8155, 48 h
Summary of the method: (§1)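 CRL-8155 lymphoblasts or HepG2 hepatocellular carcinoma cells are exposed 48 h to serial compound dilutions in quadruplicate. Growth is read with Alamar Blue, and 50% and 90% inhibitory concentrations come from nonlinear regression. Quinacrine is the control.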

[4] = Selectivity index, ratio of EC50 for human CRL8155 cells to EC50 for Trypanosoma brucei brucei BF427; format: toxicity; settings: read-out: Ratio EC50
[5] = test system: HepG2; assay: Cytotoxicity against human HepG2 cells assessed as growth inhibition after 48 hrs by Alamar blue assay; format: cell-based; settings: for EC50: Homo sapiens, HepG2, 48 h; for EC90: human, hepg2, 48 h; summary of the method: as §1
[6] = Drug level in mouse plasma at 5 mg/kg, ip administered as single dose measured at 1 hr post dose by liquid chromatography/tandem mass spectrometric analysis; format: ADME, organism-based
Summary of the method: (§2)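 Single ip dose of 5 mg/kg in 5% DMSO/7% Tween 80/3% EtOH in 0.9% saline, three mice per compound (six for one compound). At 1 h, plasma is separated by centrifugation and brain homogenized in acetonitrile. Both are quantified by LC-MS/MS, with brain corrected for 3% v/w blood. Brain/plasma ratio is reported as mean ± SEM.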

[7] = test system: Liver; assay: Half life in mouse liver microsomes at 1.5 uM in presence of NADPH by liquid chromatography/tandem mass spectrometric analysis; format: ADME, microsome
[8] = Drug level in mouse brain at 5 mg/kg, ip administered as single dose measured at 1 hr post dose by liquid chromatography/tandem mass spectrometric analysis; format: ADME, organism-based; settings: read-out: Drug uptake; summary of the method: as §2
[9] = test system: Liver; assay: Half life in human liver microsomes at 1.5 uM in presence of NADPH by liquid chromatography/tandem mass spectrometric analysis; format: ADME, microsome

Structure (SMILES) | EC50 [1] | EC90 [1] | further results
O=C(NCCc1nc(-c2ccccc2)cs1)N1CCCCCC1 | 0.11 µM | 0.236 µM | 
CCN(CC)CCCC(C)Nc1c2ccc(Cl)cc2nc2ccc(OC)cc12 (stereo not given) [QUINACRINE] |  |  | EC50 [3]: 4.23 µM; EC90 [3]: 9.94 µM; EC50 [5]: 10.4 µM; EC90 [5]: 18.2 µM
O=C(NCCc1nc(-c2cccc(F)c2)cs1)N1CCc2ccccc2C1 | 9.76 µM | 13.8 µM | 
O=C(Nc1nc2ccc(-c3ccc(F)c(F)c3)cc2s1)N1CCC(F)C1 (stereo not given) | 2.23 µM | > 20 µM | 
O=C(Nc1ccc2sc(-c3cccc(F)c3)nc2c1)c1ccccc1 | 1.78 µM | 3.62 µM | 
CC(C)(Cc1nc(-c2ccccc2)cs1)NC(=O)c1ccccc1 | > 10 µM | > 10 µM | 
O=C(Nc1nc2cc(-c3ccc(F)c(F)c3)ccc2s1)N1CCC(F)C1 (stereo not given) | 2.64 µM | 5.28 µM | 
N=C(N)c1ccc(OCCCCCOc2ccc(C(=N)N)cc2)cc1 | 0.00105 µM | 0.00354 µM | selectivity ratio [2]: > 93000; EC50 [3]: 45.4 µM; EC90 [3]: > 100 µM; selectivity ratio [4]: > 43200; EC50 [5]: > 100 µM; EC90 [5]: > 100 µM
CC(C)(Cc1csc(-c2ccccc2)n1)NC(=O)c1ccccc1 | > 10 µM | > 10 µM | 
O=C(Nc1ccc2sc(-c3ccc(F)cc3)nc2c1)c1ccccc1 | 1.92 µM | 3 µM | 
O=C(Nc1ccc2[nH]c(-c3ccccc3)nc2c1)c1ccccc1 | > 10 µM | > 10 µM | 
O=C(Nc1ccc2sc(-c3ccccc3)nc2c1)c1nccs1 | 5.86 µM | > 10 µM | 
CC(C)(Cc1csc(-c2ccccc2)n1)NC(=O)N1CCCC1 | > 10 µM | > 10 µM | 

Continued, in another order:

EC50 [1] | EC90 [1] | Structure (SMILES) | further results
3.15 µM | 7.55 µM | CN1CCN(C(=O)Nc2ccc3sc(-c4cccc(F)c4)nc3c2)CC1 | 
0.427 µM | 0.737 µM | O=C(Nc1ccc2sc(-c3ccc(F)cc3)nc2c1)N1CCCCC1 | selectivity ratio [2]: > 117; EC50 [3]: > 50 µM; EC90 [3]: > 50 µM; selectivity ratio [4]: > 117; EC50 [5]: > 50 µM; EC90 [5]: > 50 µM
> 20 µM | > 20 µM | Cc1nc2cc(NC(=O)N3CCCC3)ccc2s1 | 
2.98 µM | 4.17 µM | O=C(Nc1ccc2sc(-c3ccc(F)c(F)c3)nc2c1)N1CCC(F)(F)CC1 | 
0.158 µM | 0.391 µM | O=C(Nc1ccc2sc(-c3cccc(F)c3)nc2c1)N1CCCC1 | concentration at 1 h [6]: 2220 nM; selectivity ratio [2]: > 316; t1/2 [7]: 12 min; EC50 [3]: > 50 µM; EC90 [3]: > 50 µM; concentration at 1 h [8]: 2280 nM; t1/2 [9]: 37 min; selectivity ratio [4]: > 316; EC50 [5]: > 50 µM; EC90 [5]: > 50 µM
> 20 µM | > 20 µM | O=C(Nc1ccc2nc(-c3ccc(F)c(F)c3)sc2c1)N1CCC(F)C1 (stereo not given) | 
0.375 µM | 0.895 µM | O=C(Nc1ccc2sc(-c3ccc(F)cc3)nc2c1)N1CCCC1 | selectivity ratio [2]: > 133; EC50 [3]: > 50 µM; EC90 [3]: > 50 µM; selectivity ratio [4]: > 133; EC50 [5]: > 50 µM; EC90 [5]: > 50 µM
0.983 µM | 1.24 µM | O=C(Nc1ccc2sc(-c3ccccc3F)nc2c1)N1CCCC1 | selectivity ratio [2]: > 51; EC50 [3]: > 50 µM; EC90 [3]: > 50 µM; selectivity ratio [4]: > 51; EC50 [5]: > 50 µM; EC90 [5]: > 50 µM
0.341 µM | 0.596 µM | O=C(Nc1ccc2sc(-c3ccc(F)c(F)c3)nc2c1)N1CCC(F)CC1 | concentration at 1 h [6]: 2510 nM; selectivity ratio [2]: > 147; EC50 [3]: > 50 µM; EC90 [3]: > 50 µM; concentration at 1 h [8]: 2520 nM; selectivity ratio [4]: > 147; EC50 [5]: > 50 µM; EC90 [5]: > 50 µM
5.25 µM | > 10 µM | O=C(Nc1ccc2oc(-c3ccccc3)nc2c1)N1CCCC1 | concentration at 1 h [6]: 270 nM; concentration at 1 h [8]: 397 nM
2.32 µM | 2.72 µM | NC1CCN(C(=O)Nc2ccc3sc(-c4ccc(F)c(F)c4)nc3c2)C1 (stereo not given) | 
1.7 µM | 1.95 µM | CN(C)C1CCN(C(=O)Nc2ccc3sc(-c4ccc(F)c(F)c4)nc3c2)C1 (stereo not given) | concentration at 1 h [6]: 780 nM; concentration at 1 h [8]: 3000 nM
0.929 µM | 1.48 µM | O=C(Nc1ccc2sc(-c3ccc(F)cc3F)nc2c1)N1CCCC1 | 
